Legend:
[1] = Synergistic agonist activity at Wnt/beta-catenin (unknown origin) expressed in Wnt-3A conditioned media stimulated with HEK293 cells incubated for 24 hrs by firefly luciferase based TOPflash reporter assay; format: cell-based; details: Homo sapiens, HEK293, 24 h
In short: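 HEK293 cells stably transfected with TOPFlash reporter, stimulated with Wnt3A conditioned media plus compound for 24 h. Luciferase activity then read by Bright-Glo luminescence. EC50 (µM) derived, given as mean ± standard deviation.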

[2] = biological target: ADP-ribosylation factor GTPase-activating protein 1 (Rattus norvegicus) (UniProt Q62848); assay: (§1) Inhibition of poly-histidine tagged full-length rat ARFGAP1 expressed in Sf9 cells assessed as remaining enzyme activity at 10 uM using purified WT ARF1 pre-loaded with [gamm-32P]-labeled GTP incubated for 5 mins before ARF1-GTP addition followed by 25 mins incubation by scintillation counting method
[3] = biological target: ADP-ribosylation factor GTPase-activating protein 1 (Rattus norvegicus) (UniProt Q62848); assay: as §1, with “20” for “10”
[4] = system: HEK293; assay: Potency index, ratio of EC50 for QS11 to EC50 for test compound for synergistic agonist activity at Wnt/beta-catenin (unknown origin) expressed in Wnt-3A conditioned media stimulated with HEK293 cells incubated for 24 hrs by firefly luciferase based TOPflash reporter assay; format: cell-based; details: Homo sapiens

Chain of ADP-ribosylation factor GTPase-activating protein 1 (Rattus norvegicus) (Q62848 whole entry): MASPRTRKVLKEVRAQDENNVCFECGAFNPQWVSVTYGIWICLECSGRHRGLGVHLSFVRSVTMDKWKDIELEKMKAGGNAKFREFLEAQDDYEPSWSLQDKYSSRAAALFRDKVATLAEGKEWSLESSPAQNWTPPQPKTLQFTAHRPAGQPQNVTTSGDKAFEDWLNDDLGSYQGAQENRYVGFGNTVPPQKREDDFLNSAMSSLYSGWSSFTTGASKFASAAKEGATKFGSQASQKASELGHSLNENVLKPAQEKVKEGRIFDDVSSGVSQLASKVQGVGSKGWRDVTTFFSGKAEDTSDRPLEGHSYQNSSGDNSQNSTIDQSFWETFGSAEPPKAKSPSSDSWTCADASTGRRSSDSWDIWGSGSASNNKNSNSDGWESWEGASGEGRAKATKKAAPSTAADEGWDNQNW

EC50 [1] | Activity [2] | Activity [3] | SMILES | Ratio EC50 [4]
2.6 µM | 70% | 39% | COc1nc(N[C@H](CO)Cc2ccccc2)c2ncn(Cc3ccc(-c4ccccc4)cc3)c2n1 | –
1.5 µM | 98% | 71% | OC[C@H](Cc1ccccc1)Nc1nc(N2CCOCC2)nc2c1ncn2Cc1ccc(-c2ccccc2)cc1 | –
> 100 µM | 60% | 50% | c1ccc(CCNc2nc(Oc3ccc4c(c3)CCC4)nc3c2ncn3Cc2ccc(-c3ccccc3)cc2)cc1 | –
> 100 µM | 32% | 20% | c1ccc(CCNc2nc(Oc3cccc4ccccc34)nc3c2ncn3Cc2ccc(-c3ccccc3)cc2)cc1 | –
> 100 µM | 117% | 113% | OC[C@H](Cc1ccccc1)Nc1nc(Oc2ccc3c(c2)CCC3)nc2c1ncn2Cc1ccccc1 | –
1.5 µM | 33% | 10% | OC[C@H](Cc1ccccc1)Nc1nc(Oc2ccc3c(c2)CCC3)nc2c1ncn2Cc1ccc(-c2ccccc2)cc1 | –
> 100 µM | 42% | 34% | COc1ccc(-c2ccc(Cn3cnc4c(N[C@H](CO)Cc5ccccc5)nc(Oc5ccc6c(c5)CCC6)nc43)cc2)cc1 | –
4.4 µM | 53% | 35% | OC[C@H](Cc1ccccc1)Nc1nc(Oc2ccc3ccccc3c2)nc2c1ncn2Cc1ccc(-c2ccccc2)cc1 | –
> 100 µM | 53% | 31% | c1ccc(-c2ccc(Cn3cnc4c(NCc5cccc6ccccc56)nc(Oc5ccc6ccccc6c5)nc43)cc2)cc1 | –
> 100 µM | 42% | 40% | OC[C@H](Cc1ccccc1)Nc1nc(Oc2ccc3c(c2)CCC3)nc2c1ncn2Cc1ccc(Oc2ccccc2)cc1 | –
> 100 µM | 98% | 75% | COc1ccc(Cn2cc(Cn3cnc4c(N[C@H](CO)Cc5ccccc5)nc(Oc5ccc6c(c5)CCC6)nc43)nn2)cc1 | –
18 µM | 16% | 12% | FC(F)(F)c1cccc(Oc2nc(NCc3cccc4ccccc34)c3ncn(Cc4ccc(-c5ccccc5)cc4)c3n2)c1 | –
> 100 µM | 56% | 41% | Cc1ccccc1-c1ccc(Cn2cnc3c(N[C@H](CO)Cc4ccccc4)nc(Oc4ccc5c(c4)CCC5)nc32)cc1 | –
> 100 µM | 93% | 62% | OC[C@H](Cc1ccccc1)Nc1nc(Oc2ccc3c(c2)CCC3)nc2c1ncn2Cc1cn(Cc2ccccc2)nn1 | –
0.65 µM | 25% | 17% | COC(=O)[C@H](Cc1ccccc1)Nc1nc(Oc2ccc3ccccc3c2)nc2c1ncn2Cc1ccc(-c2ccccc2)cc1 | 2
1.9 µM | 24% | 11% | COc1cc(OC)cc(Oc2nc(N[C@H](CO)Cc3ccccc3)c3ncn(Cc4ccc(-c5ccccc5)cc4)c3n2)c1 | –
1.3 µM | 22% | 15% | CC[C@@H](CO)Nc1nc(Oc2cccc3ccccc23)nc2c1ncn2Cc1ccc(-c2ccccc2)cc1 | –
> 100 µM | 74% | 63% | c1ccc(-c2ccc(Cn3cnc4c(NCc5cccc6ccccc56)nc(Oc5ccc6c(c5)CCC6)nc43)cc2)cc1 | –
3.4 µM | 21% | 12% | COC(=O)[C@H](Cc1ccccc1)Nc1nc(Oc2cccc3ccccc23)nc2c1ncn2Cc1ccc(-c2ccccc2)cc1 | –
> 100 µM | 105% | 57% | OC[C@H](Cc1ccccc1)Nc1nc(Oc2ccc3c(c2)CCC3)nc2c1ncn2Cc1cn(-c2ccccc2)nn1 | –
6.6 µM | 35% | 24% | OC[C@H](Cc1ccccc1)Nc1nc(Oc2cccc3ccccc23)nc2c1ncn2Cc1ccc(-c2ccccc2)cc1 | –

EC50 [1] | Activity [2] | Activity [3] | SMILES | Ratio EC50 [4]
4 µM | 41% | 24% | CC[C@@H](CO)Nc1nc(Oc2ccc3ccccc3c2)nc2c1ncn2Cc1ccc(-c2ccccc2)cc1 | –
> 100 µM | 41% | 33% | FC(F)(F)c1cccc(Oc2nc(NCCc3ccccc3)c3ncn(Cc4ccc(-c5ccccc5)cc4)c3n2)c1 | –
> 100 µM | 90% | 86% | c1ccc(CCNc2nc(Oc3ccc4ccccc4c3)nc3c2ncn3Cc2ccc(-c3ccccc3)cc2)cc1 | –
> 100 µM | 58% | 45% | O=[N+]([O-])c1ccc(Cn2cc(Cn3cnc4c(N[C@H](CO)Cc5ccccc5)nc(Oc5ccc6c(c5)CCC6)nc43)nn2)cc1 | –
> 100 µM | 106% | 109% | OC[C@H](Cc1ccccc1)Nc1nc(Oc2ccc3c(c2)CCC3)nc2c1ncn2CCOCc1ccccc1 | –
> 100 µM | 50% | 32% | OC[C@H](Cc1ccccc1)Nc1nc(Oc2ccc3c(c2)CCC3)nc2c1ncn2-c1ccc(-c2ccccc2)cc1 | –
3.6 µM | 55% | 22% | COc1ccc(Oc2nc(N[C@H](CO)Cc3ccccc3)c3ncn(Cc4ccc(-c5ccccc5)cc4)c3n2)cc1OC | –
> 100 µM | 70% | 32% | CC[C@@H](CO)Nc1nc(Oc2ccc3c(c2)OCO3)nc2c1ncn2Cc1ccc(-c2ccccc2)cc1 | –
3.3 µM | 54% | 29% | COc1cccc(Oc2nc(N[C@H](CO)Cc3ccccc3)c3ncn(Cc4ccc(-c5ccccc5)cc4)c3n2)c1 | –
8.5 µM | 49% | 39% | OC[C@H](Cc1ccccc1)Nc1nc(Oc2ccc3c(c2)OCO3)nc2c1ncn2Cc1ccc(-c2ccccc2)cc1 | –
> 100 µM | 20% | 20% | c1ccc(-c2ccc(Cn3cnc4c(NCc5cccc6ccccc56)nc(Oc5cccc6ccccc56)nc43)cc2)cc1 | –
1.1 µM | 31% | 18% | COC(=O)[C@H](Cc1ccccc1)Nc1nc(Oc2ccc3c(c2)OCO3)nc2c1ncn2Cc1ccc(-c2ccccc2)cc1 | –
> 100 µM | 35% | 34% | c1ccc(-c2ccc(Cn3cnc4c(NCc5cccc6ccccc56)nc(Oc5ccc6c(c5)OCO6)nc43)cc2)cc1 | –
2.6 µM | 50% | 36% | CC(c1ccc(-c2ccccc2)cc1)n1cnc2c(N[C@H](CO)Cc3ccccc3)nc(Oc3ccc4c(c3)CCC4)nc21 (some centres not stated) | –
> 100 µM | 81% | 47% | OC[C@H](Cc1ccccc1)Nc1nc(Oc2ccc3c(c2)CCC3)nc2c1ncn2Cc1ccc(-c2ccccc2F)cc1 | –
> 100 µM | 46% | 40% | COc1cccc(Oc2nc(NCCc3ccccc3)c3ncn(Cc4ccc(-c5ccccc5)cc4)c3n2)c1 | –
> 100 µM | 31% | 27% | c1ccc(CCNc2nc(Oc3ccc4c(c3)OCO4)nc3c2ncn3Cc2ccc(-c3ccccc3)cc2)cc1 | –
> 100 µM | 37% | 29% | COc1cccc(Oc2nc(NCc3cccc4ccccc34)c3ncn(Cc4ccc(-c5ccccc5)cc4)c3n2)c1 | –
2.9 µM | 81% | 78% | OC[C@H](Cc1ccccc1)Nc1nc(Oc2cccc(C(F)(F)F)c2)nc2c1ncn2Cc1ccc(-c2ccccc2)cc1 | –
> 100 µM | 50% | 27% | Cc1ccccc1Cn1cc(Cn2cnc3c(N[C@H](CO)Cc4ccccc4)nc(Oc4ccc5c(c4)CCC5)nc32)nn1 | –
4.5 µM | 90% | 57% | CC[C@@H](CO)Nc1nc(Oc2ccc3c(c2)CCC3)nc2c1ncn2Cc1ccc(-c2ccccc2)cc1 | –

Source: ChEMBL document CHEMBL3627670, “Structure-activity relationship studies of QS11, a small molecule Wnt synergistic agonist” (Bioorg Med Chem Lett, 2015)
